Measurements as given in ChEMBL document CHEMBL5724801, “EUbOPEN Chemogenomics Library - Multiplex” (2024).
Where “and” joins values, the source holds several entries; their conditions need not be identical. Identical values can stand only once.

Tested on: Fibroblast
Assay: Multiplex assay against human fibroblast
Type: toxicity, cell-based
Procedure, shortened: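 Cells were classed with CellPathfinder machine-learning gating, first as Hoechst high-intensity objects or normal cells, then (normal cells) as healthy, pyknosed or fragmented nuclei, and finally (pyknosed cells) as mitotic or apoptotic. Staining of live cells at seeding used Hoechst33342, BioTracker Green Microtubule Cytoskeleton Dye, MitoTracker Red and Annexin V Alexa Fluor 680, with imaging on a CQ1 microscope at 37°C and 5% CO2 after compound addition. Tubulin, mitochondrial-mass and membrane-permeability phenotypes are per cents of healthy-nucleus cells.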

[1] = 12 h, 1 µM, compound concentration 1 uM
[2] = 12 h, 10 µM, compound concentration 10 uM
[3] = 24 h, 1 µM, compound concentration 1 uM
[4] = 24 h, 10 µM, compound concentration 10 uM
[5] = 48 h, 1 µM, compound concentration 1 uM
[6] = 48 h, 10 µM, compound concentration 10 uM

CC(N)C1CCC(C(=O)Nc2ccncc2)CC1 (stereo not drawn)
Population Fragmented Nuclei (%) [1]: 12.67% and 4.31%
Population Healthy Nuclei (%) [1]: 64.25% and 88.36%
Population Hoechst High Intensity Objects (%) [1]: 0%
Population Membrane Permeable-Phenotype (%) [1]: 2.82% and 2.93%
Population Mitochondria Different-Phenotype (%) [1]: 7.75% and 8.29%
Population Mitotic Cells (%) [1]: 94.12% and 82.35%
Population Normal (%) [1]: 100%
Population Tubulin-Different-Phenotype (%) [1]: 11.27% and 12.2%
Total Cell Count [1]: 221 and 232
Population Apoptotic (%) [2]: 19.3% and 38.89%
Population Fragmented Nuclei (%) [2]: 9.18% and 4.02%
Population Healthy Nuclei (%) [2]: 63.29% and 85.63%
Population Hoechst High Intensity Objects (%) [2]: 0%
Population Membrane Permeable-Phenotype (%) [2]: 3.05% and 0%
Population Mitochondria Different-Phenotype (%) [2]: 10.69% and 10.07%
Population Mitotic Cells (%) [2]: 80.7% and 61.11%
Population Normal (%) [2]: 100%
Population Pyknosed Nuclei (%) [2]: 27.54% and 10.34%
Population Tubulin-Different-Phenotype (%) [2]: 10.69% and 8.05%
Total Cell Count [2]: 207 and 174
Population Apoptotic (%) [3]: 11.11% and 33.33%
Population Fragmented Nuclei (%) [3]: 6.64% and 2.82%
Population Healthy Nuclei (%) [3]: 78.42% and 89.92%
Population Hoechst High Intensity Objects (%) [3]: 0%
Population Membrane Permeable-Phenotype (%) [3]: 4.23% and 2.69%
Population Mitochondria Different-Phenotype (%) [3]: 0.53% and 5.83%
Population Mitotic Cells (%) [3]: 88.89% and 66.67%
Population Normal (%) [3]: 100%
Population Pyknosed Nuclei (%) [3]: 14.94% and 7.26%
Population Tubulin-Different-Phenotype (%) [3]: 7.41% and 11.66%
Total Cell Count [3]: 241 and 248
Population Apoptotic (%) [4]: 18.18% and 44.44%
Population Fragmented Nuclei (%) [4]: 6.51% and 6.08%
Population Healthy Nuclei (%) [4]: 78.14% and 88.95%
Population Hoechst High Intensity Objects (%) [4]: 0%
Population Membrane Permeable-Phenotype (%) [4]: 2.38% and 0%
Population Mitochondria Different-Phenotype (%) [4]: 4.76% and 8.07%
Population Mitotic Cells (%) [4]: 81.82% and 55.56%
Population Normal (%) [4]: 100%
Population Tubulin-Different-Phenotype (%) [4]: 13.69% and 11.8%
Total Cell Count [4]: 215 and 181
Population Apoptotic (%) [5]: 30.77% and 83.33%
Population Fragmented Nuclei (%) [5]: 11.15% and 6.02%
Population Healthy Nuclei (%) [5]: 83.85% and 91.57%
Population Hoechst High Intensity Objects (%) [5]: 0%
Population Membrane Permeable-Phenotype (%) [5]: 0.92% and 3.07%
Population Normal (%) [5]: 100%
Population Pyknosed Nuclei (%) [5]: 5% and 2.41%
Population Tubulin-Different-Phenotype (%) [5]: 3.21% and 10.09%
Total Cell Count [5]: 260 and 249
Population Apoptotic (%) [6]: 50% and 33.33%
Population Fragmented Nuclei (%) [6]: 10.31% and 6.56%
Population Healthy Nuclei (%) [6]: 86.64% and 90.16%
Population Hoechst High Intensity Objects (%) [6]: 0%
Population Membrane Permeable-Phenotype (%) [6]: 0.44% and 0.61%
Population Mitotic Cells (%) [6]: 50% and 66.67%
Population Normal (%) [6]: 100%
Population Pyknosed Nuclei (%) [6]: 3.05% and 3.28%
Population Tubulin-Different-Phenotype (%) [6]: 3.08% and 11.52%
Total Cell Count [6]: 262 and 183

CCCn1c(=O)c2[nH]c(C3CCCC3)nc2n(CCC)c1=O [1,3-DIPROPYL-8-CYCLOPENTYLXANTHINE [DPCPX]]
Population Apoptotic (%) [1]: 38% and 30%
Population Fragmented Nuclei (%) [1]: 10% and 25%
Population Healthy Nuclei (%) [1]: 73% and 46%
Population Hoechst High Intensity Objects (%) [1]: 3%
Population Membrane Permeable-Phenotype (%) [1]: 0% and 1%
Population Mitochondria Different-Phenotype (%) [1]: 1% and 10%
Population Mitotic Cells (%) [1]: 61% and 69%
Population Normal (%) [1]: 96%
Population Pyknosed Nuclei (%) [1]: 15% and 28%
Population Tubulin-Different-Phenotype (%) [1]: 29% and 50%
Total Cell Count [1]: 175 and 156
Population Apoptotic (%) [2]: 58% and 25%
Population Fragmented Nuclei (%) [2]: 18% and 32%
Population Healthy Nuclei (%) [2]: 65% and 47%
Population Hoechst High Intensity Objects (%) [2]: 3% and 6%
Population Membrane Permeable-Phenotype (%) [2]: 0% and 12%
Population Mitochondria Different-Phenotype (%) [2]: 10% and 3%
Population Mitotic Cells (%) [2]: 41% and 75%
Population Normal (%) [2]: 96% and 93%
Population Pyknosed Nuclei (%) [2]: 17% and 20%
Population Tubulin-Different-Phenotype (%) [2]: 47% and 59%
Total Cell Count [2]: 104 and 129
Population Apoptotic (%) [3]: 50% and 75%
Population Fragmented Nuclei (%) [3]: 13% and 30%
Population Healthy Nuclei (%) [3]: 77% and 48%
Population Hoechst High Intensity Objects (%) [3]: 2% and 3%
Population Membrane Permeable-Phenotype (%) [3]: 0% and 4%
Population Mitochondria Different-Phenotype (%) [3]: 2% and 12%
Population Mitotic Cells (%) [3]: 50% and 24%
Population Normal (%) [3]: 97% and 96%
Population Pyknosed Nuclei (%) [3]: 9% and 21%
Population Tubulin-Different-Phenotype (%) [3]: 30% and 54%
Total Cell Count [3]: 177 and 159
Population Fragmented Nuclei (%) [4]: 17% and 35%
Population Healthy Nuclei (%) [4]: 61% and 40%
Population Hoechst High Intensity Objects (%) [4]: 3% and 6%
Population Membrane Permeable-Phenotype (%) [4]: 6% and 8%
Population Mitochondria Different-Phenotype (%) [4]: 9% and 4%
Population Mitotic Cells (%) [4]: 36% and 79%
Population Normal (%) [4]: 96% and 93%
Population Pyknosed Nuclei (%) [4]: 22% and 24%
Population Tubulin-Different-Phenotype (%) [4]: 49% and 63%
Total Cell Count [4]: 104 and 125
Population Apoptotic (%) [5]: 72% and 47%
Population Fragmented Nuclei (%) [5]: 16% and 39%
Population Healthy Nuclei (%) [5]: 70% and 48%
Population Hoechst High Intensity Objects (%) [5]: 2% and 7%
Population Membrane Permeable-Phenotype (%) [5]: 0% and 5%
Population Mitotic Cells (%) [5]: 27% and 52%
Population Normal (%) [5]: 97% and 92%
Population Pyknosed Nuclei (%) [5]: 12%
Population Tubulin-Different-Phenotype (%) [5]: 35% and 55%
Total Cell Count [5]: 182 and 170
Population Apoptotic (%) [6]: 57% and 50%
Population Fragmented Nuclei (%) [6]: 24% and 43%
Population Healthy Nuclei (%) [6]: 55% and 45%
Population Hoechst High Intensity Objects (%) [6]: 3% and 2%
Population Mitochondria Different-Phenotype (%) [6]: 13% and 8%
Population Mitotic Cells (%) [6]: 42% and 50%
Population Normal (%) [6]: 96% and 97%
Population Pyknosed Nuclei (%) [6]: 20% and 10%
Population Tubulin-Different-Phenotype (%) [6]: 50% and 78%
Total Cell Count [6]: 98 and 136
